Converted amounts (≈) assume the structure as drawn.
What was measured:
[1] = tested on: Respiratory syncytial virus; assay: Inhibition of RSV by MTT assay; assay type: functional, organism-based; details: human respiratory syncytial virus
Procedure, shortened: (§1)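 HeLaM epithelial-like cells infected with RSV with or without a range of compound concentrations; viability read by MTT after 1 week incubation. OD measured spectrophotometrically and pEC50 derived. Virus, cell and cytotoxicity controls on every plate, reference compounds in every test; runs failing control criteria rejected.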

[2] = Cytotoxicity against human HeLaM cells by MTT assay; assay type: functional, M-HeLa
[3] = Half life in Sprague-Dawley rat lung; assay type: ADME, organism-based
[4] = tested on: Respiratory syncytial virus; assay: Antiviral activity against RSV R2LO replication in HeLa cells; assay type: functional, organism-based; details: for EC50: human respiratory syncytial virus, HeLa; procedure, shortened: as §1
[5] = tested on: Respiratory syncytial virus; assay: Antiviral activity against RSV R6LO replication in HeLa cells; assay type: functional, organism-based; details: for EC50: human respiratory syncytial virus, HeLa; procedure, shortened: as §1
[6] = tested on: Respiratory syncytial virus; assay: Antiviral activity in RSV infected cotton rat model assessed as log reduction of viral titer at 0.25 mg/mL by aerosol administration 1 hr prior to viral challenge; assay type: functional
Procedure, shortened: (§2)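 Single aerosol from an ultrasonic nebulizer for 1 h, given 1 h before RSV challenge; dose stated as drug concentration in the nebulizer reservoir. BALF collected by lung flushing with physiological water 4 days after challenge. Virus titre measured by plaque titration; log reduction calculated against untreated control animals.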

[7] = tested on: Respiratory syncytial virus; assay: Antiviral activity in RSV infected cotton rat model assessed as log reduction of viral titer at 1.25 mg/mL by aerosol administration 1 hr prior to viral challenge; assay type: functional; procedure, shortened: as §2
[8] = tested on: Respiratory syncytial virus; assay: Antiviral activity in RSV infected cotton rat model assessed as log reduction of viral titer at 5 mg/mL by aerosol administration 1 hr prior to viral challenge; assay type: functional; procedure, shortened: as §2
[9] = tested on: Respiratory syncytial virus; assay: Antiviral activity in RSV infected cotton rat model assessed as log reduction of viral titer at 20 mg/mL by aerosol administration 1 hr prior to viral challenge; assay type: functional; procedure, shortened: as §2
[10] = tested on: Respiratory syncytial virus; assay: Antiviral activity in RSV infected cotton rat model assessed as log reduction of viral titer at 10 mg/kg, iv after 24 hrs of viral challenge; assay type: functional
Procedure, shortened: (§3)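 Cotton rats received a single iv dose at set times before (minus) or after (plus) RSV challenge. Day 4 after challenge, lungs flushed with physiological water and BALF virus titre measured by plaque titration. Log reduction calculated against untreated controls.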

[11] = tested on: Respiratory syncytial virus; assay: Antiviral activity in RSV infected cotton rat model assessed as log reduction of viral titer at 10 mg/kg, po 2 hrs prior to viral challenge; assay type: functional
Procedure, shortened: (§4)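 Cotton rats dosed once orally by gavage 2 h before RSV challenge. BALF obtained by lung lavage with physiological water 4 days after challenge, virus titred by plaque assay. Log reduction expressed versus untreated control animals.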

[12] = tested on: Respiratory syncytial virus; assay: Antiviral activity in RSV infected cotton rat model assessed as log reduction of viral titer at 40 mg/kg, po 2 hrs prior to viral challenge; assay type: functional; procedure, shortened: as §4
[13] = AUC (0 to infinity) in Sprague-Dawley rat plasma at 2 mg/kg, iv; assay type: ADME, organism-based; set-up: time infinity, dose 2 mg/kg, route intravenous
[14] = Plasma clearance in Sprague-Dawley rat at 2 mg/kg, iv; assay type: ADME, organism-based; set-up: dose 2 mg/kg, route intravenous
[15] = Volume of distribution in Sprague-Dawley rat plasma at 2 mg/kg, iv; assay type: ADME, organism-based; set-up: dose 2 mg/kg, route intravenous
[16] = Half life in Sprague-Dawley rat plasma at 2 mg/kg, iv; assay type: ADME, organism-based; set-up: dose 2 mg/kg, route intravenous
[17] = Cmax in Sprague-Dawley rat plasma at 10 mg/kg, po; assay type: ADME, organism-based; set-up: dose 10 mg/kg, route oral
[18] = AUC (0 to infinity) in Sprague-Dawley rat plasma at 10 mg/kg, po; assay type: ADME, organism-based; set-up: time infinity, dose 10 mg/kg, route oral
[19] = Absolute bioavailability in Sprague-Dawley rat plasma at 10 mg/kg, po; assay type: ADME, organism-based
[20] = tested on: Respiratory syncytial virus; assay: Antiviral activity against RSV LO replication in HeLa cells; assay type: functional, organism-based; procedure, shortened: as §1
[21] = tested on: Respiratory syncytial virus; assay: Antiviral activity against RSV Cl11 replication in HeLa cells; assay type: functional, organism-based; details: for EC50: human respiratory syncytial virus, HeLa; procedure, shortened: as §1
[22] = tested on: Respiratory syncytial virus; assay: Antiviral activity against RSV CI57 replication in HeLa cells; assay type: functional, organism-based; details: for EC50: human respiratory syncytial virus, HeLa; procedure, shortened: as §1
[23] = tested on: Respiratory syncytial virus; assay: Antiviral activity against RSV CI41 replication in HeLa cells; assay type: functional, organism-based; details: for EC50: human respiratory syncytial virus, HeLa; procedure, shortened: as §1
[24] = tested on: Respiratory syncytial virus; assay: Antiviral activity against RSV CI42 replication in HeLa cells; assay type: functional, organism-based; details: for EC50: human respiratory syncytial virus, HeLa; procedure, shortened: as §1
[25] = tested on: Respiratory syncytial virus; assay: Antiviral activity against RSV R1LO replication in HeLa cells; assay type: functional, organism-based; details: for EC50: human respiratory syncytial virus, HeLa; procedure, shortened: as §1
[26] = tested on: Respiratory syncytial virus; assay: Antiviral activity in RSV infected cotton rat model assessed as log reduction of viral titer at 2 mg/kg, iv 5 mins prior to viral challenge; assay type: functional; procedure, shortened: as §3
[27] = tested on: Respiratory syncytial virus; assay: Antiviral activity in RSV infected cotton rat model assessed as log reduction of viral titer at 10 mg/kg, iv 96 hrs prior to viral challenge; assay type: functional; procedure, shortened: as §3
[28] = tested on: Respiratory syncytial virus; assay: Antiviral activity in RSV infected cotton rat model assessed as log reduction of viral titer at 10 mg/kg, iv 72 hrs prior to viral challenge; assay type: functional; procedure, shortened: as §3
[29] = tested on: Respiratory syncytial virus; assay: Antiviral activity in RSV infected cotton rat model assessed as log reduction of viral titer at 10 mg/kg, iv 48 hrs prior to viral challenge; assay type: functional; procedure, shortened: as §3
[30] = tested on: Respiratory syncytial virus; assay: Antiviral activity in RSV infected cotton rat model assessed as log reduction of viral titer at 10 mg/kg, iv 24 hrs prior to viral challenge; assay type: functional; procedure, shortened: as §3
[31] = tested on: Respiratory syncytial virus; assay: Antiviral activity in RSV infected cotton rat model assessed as log reduction of viral titer at 10 mg/kg, iv 4 hrs prior to viral challenge; assay type: functional; procedure, shortened: as §3
[32] = tested on: Respiratory syncytial virus; assay: Antiviral activity in RSV infected cotton rat model assessed as log reduction of viral titer at 10 mg/kg, iv 1 hrs prior to viral challenge; assay type: functional; procedure, shortened: as §3
[33] = tested on: Respiratory syncytial virus; assay: Antiviral activity in RSV infected cotton rat model assessed as log reduction of viral titer at 10 mg/kg, iv 5 mins prior to viral challenge; assay type: functional; procedure, shortened: as §3
[34] = tested on: Respiratory syncytial virus; assay: Antiviral activity in RSV infected cotton rat model assessed as log reduction of viral titer at 10 mg/kg, iv after 3 hrs of viral challenge; assay type: functional; procedure, shortened: as §3

For `Cc1cc(C)cc(NCc2ccc3nc(NC4CCN(C)CC4)n(Cc4nc(C)ccc4O)c3c2)c1`, the EC50 [1] was 2.51 nM and the pCC50 [2] was 4.3.

In the case of `CCCCNc1nc2ccc(CNc3cc(C)cc(C)c3)cc2n1Cc1nc(C)ccc1O`, the EC50 [1] is reported as > 100000 nM and the pCC50 [2] is reported as 5.1.

`Cc1ccc(O)c(Cn2c(NCCCN3CCOCC3)nc3ccc(CNc4ccccc4CCCO)cc32)n1` gave an EC50 [1] of 0.251 nM and a pCC50 [2] of 4.9.

`Cc1cc(C)cc(N(CCCC(N)=O)Cc2ccc3nc(NCCCN4CCOCC4)n(Cc4nc(C)ccc4O)c3c2)c1` gave an EC50 [1] of 0.251 nM, a pCC50 [2] of 4.7 and a half-life [3] of 10.4 h.

Work on `Cc1ccc(O)c(Cn2c(NC3CCN(C)CC3)nc3ccc(CNc4ccccc4)cc32)n1` yielded an EC50 [1] of 15.8 nM and a pCC50 [2] of 4.5.

With `Cc1cccc(NCc2ccc3nc(NC4CCN(CCO)CC4)n(Cc4nc(C)ccc4O)c3c2)c1` the EC50 [1] was 1.58 nM, the pCC50 [2] was 4.4 and the half-life [3] was 67.7 h.

For `Cc1cc(C)cc(N(CCO)Cc2ccc3nc(NC4CCN(C)CC4)n(Cc4nc(C)ccc4O)c3c2)c1`, the EC50 [1] was 0.398 nM and the pCC50 [2] was 4.4.

For `Cc1cccc(CCc2ccc3nc(NC4CCN(C)CC4)n(Cc4nc(C)ccc4O)c3c2)c1`, the EC50 [1] was 20 nM and the pCC50 [2] was 5.9.

With `Cc1cc(C)cc(NCc2ccc3nc(NC4CCN(CCO)CC4)n(Cc4nc(C)ccc4O)c3c2)c1` the EC50 [1] was 1.58 nM, the pCC50 [2] was 4.5 and the half-life [3] was 84.9 h.

For `Cc1cccc(CNc2ccc3nc(NC4CCN(C)CC4)n(Cc4nc(C)ccc4O)c3c2)c1`, the EC50 [1] was 15.8 nM and the pCC50 [2] was 4.8.

Molecule `Cc1cc(C)cc(NCc2ccc3nc(NCC(O)CO)n(Cc4nc(C)ccc4O)c3c2)c1` (stereo not given) has an EC50 [1] of 31.6 nM and a pCC50 [2] of 4.3.

In the case of `Cc1ccc(O)c(Cn2c(NC3CCN(C)CC3)nc3ccc(CN(CCO)c4ccccc4)cc32)n1`, the EC50 [1] is reported as 3.16 nM and the pCC50 [2] is reported as <4.

In the case of `Cc1ccc(CCCO)c(NCc2ccc3nc(NCCCN4CCOCC4)n(Cc4nc(C)ccc4O)c3c2)c1`, the pEC90 [4] is reported as <4, the EC50 ([4]; read-out: EC50) is reported as 280 ng/mL and the EC50 ([4]; read-out: Log EC50 (converted)) is reported as 501 nM. The pEC90 [5] was <6.7, the EC50 ([5]; read-out: EC50) was 0.04 ng/mL and the EC50 ([5]; read-out: Log EC50 (converted)) was 0.0794 nM. The Activity [6] was 0.6, the Activity [7] was 1 and the Activity [8] was 1.5. For the same molecule, the Activity [9] was 1.6, the Activity [10] was 0.2 and the Activity [11] was 0.4. It also gave an Activity [12] of 0.8, an AUC(0-inf) [13] of 0.354 µg·h/mL and a clearance [14] of 5.4 L/h/kg. It also gave a Vd [15] of 79.3 L/kg, a half-life [16] of 10.3 h and a Cmax [17] of 0.0473 µg/mL. For the same molecule, the AUC(0-inf) [18] was 0.246 µg·h/mL, the bioavailability [19] was 14% and the pCC50 [2] was 5.1. For the same molecule, the CC50 ([2]; Homo sapiens, M-HeLa) was 4440 ng/mL (≈ 7.94 µM), the half-life [3] was 25.1 h and the pEC90 [20] was 9.6. For the same molecule, the EC50 ([20]; human respiratory syncytial virus, HeLa) was 0.07 ng/mL (≈ 0.000125 µM), the pEC90 [21] was 10 and the EC50 ([21]; read-out: EC50) was 0.03 ng/mL. The EC50 ([21]; read-out: Log EC50 (converted)) was 0.0501 nM, the pEC90 [22] was 9.8 and the EC50 ([22]; read-out: EC50) was 0.04 ng/mL. It also gave an EC50 ([22]; read-out: Log EC50 (converted)) of 0.0794 nM, a pEC90 [23] of 10.1 and an EC50 ([23]; read-out: EC50) of 0.02 ng/mL. For the same molecule, the EC50 ([23]; read-out: Log EC50 (converted)) was 0.0316 nM, the pEC90 [24] was 10.1 and the EC50 ([24]; read-out: EC50) was 0.02 ng/mL. The EC50 ([24]; read-out: Log EC50 (converted)) was 0.0316 nM, the pEC90 [25] was 7.5 and the EC50 ([25]; read-out: EC50) was 7.03 ng/mL. It also gave an EC50 ([25]; read-out: Log EC50 (converted)) of 12.6 nM, an Activity [26] of 0.4 and an Activity [27] of 0.2. It also gave an Activity [28] of 0.4, an Activity [29] of 0.3 and an Activity [30] of 0.5. It also gave an Activity [31] of 0.9, an Activity [32] of 0.9 and an Activity [33] of 1.2. The Activity [34] was 0.5.

`Cc1cccc(N(CCO)Cc2ccc3nc(NCCCN4CCOCC4)n(Cc4nc(C)ccc4O)c3c2)c1` showed an EC50 [1] of 0.501 nM and a pCC50 [2] of 5.

Molecule `Cc1cccc(C(=O)Nc2ccc3nc(NC4CCN(C)CC4)n(Cc4nc(C)ccc4O)c3c2)c1` has an EC50 [1] of 63.1 nM and a pCC50 [2] of 4.3.
